According to ChEMBL document CHEMBL1129660, “Studies on 6-aminoquinolones: synthesis and antibacterial evaluation of 6-amino-8-methylquinolones” (J Med Chem, 1996):
≈ marks a conversion by molar mass, not a printed value.

Assays:
[1] = system: Klebsiella pneumoniae; assay: Antibacterial activity tested against Klebsiella pneumoniae (Klebsiella pneumoniae) ATCC 10031; type: functional
Procedure, shortened: (§1)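 MICs (µg/mL) determined by conventional agar dilution against a panel of eight Gram-negative and five Gram-positive reference strains.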

[2] = system: Staphylococcus aureus; assay: Antibacterial activity tested against Staphylococcus aureus; Range is 0.004-0.03 ug/mL; type: functional
[3] = organism: Mus musculus; assay: Minimum inhibitory concentration against Septicemia caused by Staphylococcus aureus in mice; type: functional
[4] = system: Escherichia coli; assay: Antibacterial activity tested against Escherichia coli ISF 432; type: functional; procedure, shortened: as §1
[5] = system: Mus musculus; assay: Efficacy against Septicemia caused by Staphylococcus aureus in mice by Oral administration; type: functional
Procedure, shortened: (§2)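 S. aureus Smith ATCC19636, overnight brain-heart infusion culture diluted in 5% mucin, given i.p. (0.5 mL) to male and female CD-1 mice (18-22 g). Single s.c. or oral dose within 10 min of infection, drug in DMSO/0.5% methocel or as suspension. 3-5 dose groups of six mice; ED50 with 95% limits by Spearman-Kärber from day-7 survival.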

[6] = system: Pseudomonas aeruginosa; assay: Antibacterial activity tested against P. ae (Pseudomonas aeruginosa) ATCC 9027; type: functional; procedure, shortened: as §1
[7] = system: Escherichia coli; assay: Inhibitory activity against gyrase supercoiling activity from Escherichia coli; type: functional
Procedure, shortened: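 Inhibition of DNA gyrase supercoiling activity, by a previously described protocol with slight modifications. IC50 derived by densitometric quantification of the supercoiled DNA peak in an agarose gel.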

[8] = system: Staphylococcus aureus; assay: Antibacterial activity against Staphylococcus aureus MPR 5; type: functional; procedure, shortened: as §1
[9] = system: Staphylococcus epidermidis; assay: Antibacterial activity tested against Staphylococcus epidermidis CPHL A2; type: functional; procedure, shortened: as §1
[10] = system: Bacteria; assay: Geometric mean of antibacterial activity (Gram +ve bacteria) of the compound; type: functional
Procedure, shortened: (§3)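 Geometric means calculated from agar-dilution MICs (µg/mL), taken separately across the five Gram-positive and the eight Gram-negative panel strains.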

[11] = system: Enterobacter cloacae; assay: Antibacterial activity tested against Enterobacter cloacae OMNFI 174; type: functional
[12] = system: Providencia stuartii; assay: Antibacterial activity tested against Providencia stuartii CNUR 5; type: functional; procedure, shortened: as §1
[13] = system: Enterococcus faecalis; assay: Antibacterial activity tested against Streptococcus faecalis LEP Br; type: functional; procedure, shortened: as §1
[14] = Geometric mean of antibacterial activity (Gram -ve bacteria) of the compound; type: functional; procedure, shortened: as §3
[15] = system: Mus musculus; assay: Efficacy against Septicemia caused by Staphylococcus aureus in mice by subcutaneous administration; type: functional; settings: sc; procedure, shortened: as §2
[16] = system: Escherichia coli; assay: Antibacterial activity tested against Escherichia coli ATCC 8739; type: functional; procedure, shortened: as §1
[17] = system: Staphylococcus epidermidis; assay: Antibacterial activity tested against Staphylococcus epidermidis HCF Berset C; type: functional; procedure, shortened: as §1
[18] = system: Staphylococcus aureus; assay: Antibacterial activity tested against Staphylococcus aureus Methicillin-and Ciprofloxacin resistants; Range is 0.05-1 ug/mL; type: functional
[19] = system: Enterococcus faecium; assay: Antibacterial activity tested against Enterococcus faecium; Range is 0.06-1 ug/mL; type: functional
[20] = system: Proteus vulgaris; assay: Antibacterial activity tested against Proteus vulgaris CNUR 5; type: functional; procedure, shortened: as §1
[21] = system: Streptococcus pneumoniae; assay: Antibacterial activity tested against Streptococcus pneumoniae; type: functional
[22] = system: Staphylococcus aureus; assay: Antibacterial activity against Staphylococcus aureus ATCC 6538; type: functional; procedure, shortened: as §1
[23] = system: Enterococcus faecalis; assay: Antibacterial activity tested against Enterococcus faecalis; type: functional
[24] = system: Shigella; assay: Antibacterial activity tested against Shigella enteritidis; type: functional; procedure, shortened: as §1
[25] = system: Enterococcus faecium; assay: Antibacterial activity tested against Enterococcus faecium; Range is 1-32 ug/mL; type: functional
[26] = system: Staphylococcus aureus; assay: Antibacterial activity tested against Staphylococcus aureus; Range is 0.06-0.13 ug/mL; type: functional
[27] = system: Staphylococcus aureus; assay: Antibacterial activity tested against Staphylococcus aureus Methicillin-and Ciprofloxacin resistants; Range is 2-4 ug/mL; type: functional
[28] = system: Enterococcus faecalis; assay: Antibacterial activity tested against Enterococcus faecalis; Range is 0.13-0.5 ug/mL; type: functional
[29] = system: Streptococcus pneumoniae; assay: Antibacterial activity tested against Streptococcus pneumoniae; Range is 1-2 ug/mL; type: functional
[30] = system: Staphylococcus aureus; assay: Antibacterial activity tested against Staphylococcus aureus; Range is 0.016-0.13 ug/mL; type: functional
[31] = system: Enterococcus faecium; assay: Antibacterial activity tested against Enterococcus faecium; Range is 1-2 ug/mL; type: functional
[32] = system: Streptococcus pneumoniae; assay: Antibacterial activity tested against Streptococcus pneumoniae; Range is 0.5-2 ug/mL; type: functional
[33] = system: Staphylococcus aureus; assay: Antibacterial activity tested against Staphylococcus aureus Methicillin-and Ciprofloxacin resistants; Range is 4-32 ug/mL; type: functional
[34] = system: Enterococcus faecium; assay: Antibacterial activity tested against Enterococcus faecium; Range is 0.25-4 ug/mL; type: functional
[35] = system: Enterococcus faecalis; assay: Antibacterial activity tested against Enterococcus faecalis; Range is 0.25-0.5 ug/mL; type: functional
[36] = system: Enterococcus faecium; assay: microbe, parasite or virus in culture
[37] = system: Enterococcus faecalis; assay: microbe, parasite or virus in culture
[38] = system: Staphylococcus aureus; assay: microbe, parasite or virus in culture
[39] = system: Staphylococcus aureus; assay: microbe, parasite or virus in culture; remark: listed apart in the source

Row | SMILES | MIC [1] | MIC [4] | ED50 [5] | MIC [6] | IC50 [7] | MIC [8] | MIC [9] | Geometric mean [10] | MIC [11] | MIC [12] | MIC [13] | Geometric mean [14] | ED50 [15] | MIC [16] | MIC [17] | MIC [20] | MIC [21] | MIC [22] | MIC [23] | MIC [24] | also measured
1 | Cc1c(N2CCc3ccccc3C2)c(N)cc2c(=O)c(C(=O)O)cn(C3CC3)c12 | 0.06 µg/mL (≈ 0.154 µM) | 0.008 µg/mL (≈ 0.0205 µM) | 5 mg/kg | 0.5 µg/mL (≈ 1.28 µM) | 3.58 µg/mL (≈ 9.19 µM) | 0.008 µg/mL (≈ 0.0205 µM) | 0.016 µg/mL (≈ 0.0411 µM) | 0.024 | 0.25 µg/mL (≈ 0.642 µM) | 0.06 µg/mL (≈ 0.154 µM) | 0.25 µg/mL (≈ 0.642 µM) | 0.105 | 1.3 mg/kg | 0.008 µg/mL (≈ 0.0205 µM) | 0.03 µg/mL (≈ 0.077 µM) | 2 µg/mL (≈ 5.14 µM) | 0.13 µg/mL (≈ 0.334 µM) | 0.008 µg/mL (≈ 0.0205 µM) | 0.06 µg/mL (≈ 0.154 µM) | 0.25 µg/mL (≈ 0.642 µM) | MIC [2]: 4 ng/mL (≈ 0.0103 µM); MIC [3]: 0.016 µg/mL (≈ 0.0411 µM); MIC [18]: 0.05 µg/mL (≈ 0.128 µM); MIC [19]: 0.06 µg/mL (≈ 0.154 µM)
2 | Cc1c(N2C[C@@H](C)O[C@@H](C)C2)c(N)cc2c(=O)c(C(=O)O)cn(C3CC3)c12 | 0.08 µg/mL (≈ 0.215 µM) | 0.008 µg/mL (≈ 0.0215 µM) | – | 4 µg/mL (≈ 10.8 µM) | > 50 µg/mL | 0.03 µg/mL (≈ 0.0808 µM) | 0.125 µg/mL (≈ 0.337 µM) | 0.107 | 1 µg/mL (≈ 2.69 µM) | 1 µg/mL (≈ 2.69 µM) | 1 µg/mL (≈ 2.69 µM) | 0.336 | – | 0.008 µg/mL (≈ 0.0215 µM) | 0.125 µg/mL (≈ 0.337 µM) | 8 µg/mL (≈ 21.5 µM) | 2 µg/mL (≈ 5.38 µM) | 0.03 µg/mL (≈ 0.0808 µM) | 0.05 µg/mL (≈ 0.135 µM) | 1 µg/mL (≈ 2.69 µM) | MIC [25]: 1 µg/mL (≈ 2.69 µM); MIC [26]: 0.06 µg/mL (≈ 0.162 µM); MIC [27]: 2 µg/mL (≈ 5.38 µM)
3 | Cc1c(N2CCCCC2)c(N)cc2c(=O)c(C(=O)O)cn(C3CC3)c12 | 0.03 µg/mL (≈ 0.0879 µM) | 0.03 µg/mL (≈ 0.0879 µM) | – | 1 µg/mL (≈ 2.93 µM) | 3.22 µg/mL (≈ 9.43 µM) | 0.06 µg/mL (≈ 0.176 µM) | 0.125 µg/mL (≈ 0.366 µM) | 0.123 | 0.25 µg/mL (≈ 0.732 µM) | 0.5 µg/mL (≈ 1.46 µM) | 0.5 µg/mL (≈ 1.46 µM) | 0.225 | – | 0.03 µg/mL (≈ 0.0879 µM) | 0.125 µg/mL (≈ 0.366 µM) | 8 µg/mL (≈ 23.4 µM) | – | 0.06 µg/mL (≈ 0.176 µM) | – | 0.25 µg/mL (≈ 0.732 µM) | MIC [28]: 0.5 µg/mL (≈ 1.46 µM); MIC [29]: 1 µg/mL (≈ 2.93 µM); MIC [30]: 0.016 µg/mL (≈ 0.0469 µM); MIC [31]: 1 µg/mL (≈ 2.93 µM); MIC [27]: 2 µg/mL (≈ 5.86 µM)
4 | Cc1c(N2CCC(O)CC2)c(N)cc2c(=O)c(C(=O)O)cn(C3CC3)c12 | 0.03 µg/mL (≈ 0.0839 µM) | 0.03 µg/mL (≈ 0.0839 µM) | – | 2 µg/mL (≈ 5.6 µM) | 5.74 µg/mL (≈ 16.1 µM) | 0.125 µg/mL (≈ 0.35 µM) | 0.06 µg/mL (≈ 0.168 µM) | 0.106 | 0.5 µg/mL (≈ 1.4 µM) | 1 µg/mL (≈ 2.8 µM) | 0.5 µg/mL (≈ 1.4 µM) | 0.495 | – | 1 µg/mL (≈ 2.8 µM) | 0.06 µg/mL (≈ 0.168 µM) | 16 µg/mL (≈ 44.8 µM) | – | 0.06 µg/mL (≈ 0.168 µM) | – | 0.25 µg/mL (≈ 0.699 µM) | MIC [32]: 0.5 µg/mL (≈ 1.4 µM); MIC [33]: 4 µg/mL (≈ 11.2 µM); MIC [26]: 0.06 µg/mL (≈ 0.168 µM); MIC [34]: 0.25 µg/mL (≈ 0.699 µM); MIC [35]: 0.25 µg/mL (≈ 0.699 µM)
5 | O=C(O)c1cn(C2CC2)c2cc(N3CCNCC3)c(F)cc2c1=O [CIPROFLOXACIN] | – | – | 7 mg/kg | 0.06 µg/mL (≈ 0.181 µM) | – | 0.06 µg/mL (≈ 0.181 µM) | 0.06 µg/mL (≈ 0.181 µM) | 0.092 | – | 0.06 µg/mL (≈ 0.181 µM) | 0.5 µg/mL (≈ 1.51 µM) | 0.033 | 0.9 mg/kg | – | 0.06 µg/mL (≈ 0.181 µM) | 0.5 µg/mL (≈ 1.51 µM) | – | 0.06 µg/mL (≈ 0.181 µM) | – | – | MIC [36]: 1 µg/mL (≈ 3.02 µM); MIC [37]: 0.5 µg/mL (≈ 1.51 µM); MIC [38]: 0.13 µg/mL (≈ 0.392 µM); MIC [39]: 4 µg/mL (≈ 12.1 µM)
